Measured values from ChEMBL document CHEMBL5647697, “Akt inhibition synergizes with polycomb repressive complex 2 inhibition in the treatment of multiple myeloma” (2019).
Active and inactive are the calls of the source. The rule behind the calls is not given here.

What was measured:
MM1.S [1] = assay: Downregulation of EZH2 mRNA expression in human MM1.S cells at 0.3 to 3 micromol/L after 24 hrs by qRT-PCR analysis; format: functional, cell-based; conditions: dose 0.3-3 µmol/L
Summary of the method: (§1)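 MM.1S and H929 cells given TAS-117 at the indicated doses for 24 h. mRNA measured by RT-qPCR, fold change after normalization to GAPDH; SD of triplicates; significance versus untreated control.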

NCI-H929 [2] = assay: Downregulation of E2F1 protein expression in human NCI-H929 cells incubated at 0.3 to 3 micromol/L for 48 hrs by Western blot analysis; conditions: dose 0.3-3 µmol/L
MM1.S [3] = assay: Synergistic activity against human MM.1S cells assessed as combination index […] at 0.5 uM incubated for 48 hrs by MTT assay; format: functional
Summary of the method: (§2)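 Cells were exposed to the EZH2/EZH1 inhibitor (UNC1999 or GSK126) for 72 h in total, with the Akt inhibitor added for the last 48 h. Viability was read by MTS assay relative to untreated control cells, in triplicate. The combination index for each dose pair came from isobologram analysis.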

NCI-H929 [4] = assay: Induction of apoptosis in human NCI-H929 cells assessed as early apoptotic cells preincubated in presence of 5 micromol/L UNC1999 for 48 hrs followed by compound addition at 2 micromol/L incubated for 12 hrs by annexin V/PI staining based flow cytometry (reference value: 0.37%); format: functional; conditions: dose 2 µmol/L, at 2 µM
OPM-2/BTZ [5] = assay: Synergistic activity against human OPM-2/BTZ cells assessed as combination index preincubated in presence of 1.25 uM GSK126 for 72 hrs followed by compound addition at 0.5 uM incubated for 48 hrs by MTT assay; format: functional
NCI-H929 [6] = assay: Downregulation of CDK2 protein expression in human NCI-H929 cells incubated at 0.3 to 3 micromol/L for 48 hrs by Western blot analysis; format: functional, cell-based; conditions: dose 0.3-3 µmol/L
Summary of the method: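 MM.1S and H929 cells given TAS-117 at the indicated doses for 48 h. Protein levels assessed by immunoblot.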

MM1.S [7] = assay: Upregulation of BIM mRNA expression in human MM1.S cells at 1 micromol/L after 24 hrs by qRT-PCR analysis; format: functional, cell-based; conditions: dose 1.0 µmol/L
NCI-H929 [8] = assay: Synergistic activity against human NCI-H929 cells assessed as combination index […] in presence of 5 uM GSK126 […] compound addition at 0.5 uM incubated for 48 hrs by […]; format: functional; summary of the method: as §2
MM1.S [9] = assay: Upregulation of FOXO3 […] expression in human MM1.S cells assessed as enhanced nuclear accumulation at 1 micromol/L after 24 hrs by immunofluorescence staining; format: functional, cell-based; conditions: dose 1.0 µmol/L
OPM-2/BTZ [10] = assay: Downregulation of phospho-Rb protein expression in human OPM-2/BTZ cells incubated at 0.3 to 3 micromol/L for 48 hrs by Western blot analysis; format: functional, cell-based; conditions: dose 0.3-3 µmol/L
MM1.S [11] = assay: Synergistic activity against human MM.1S cells assessed as combination index […] at 0.125 uM incubated for 48 hrs by […]; format: functional; summary of the method: as §2
OPM-2 [12] = assay: Synergistic activity against human OPM-2 cells assessed as combination index preincubated in presence of 1.25 uM UNC1999 for 72 hrs followed by compound addition at 1.25 uM incubated for 48 hrs by MTT assay; format: functional
NCI-H929 [13] = assay: Upregulation of FOXO3 in human NCI-H929 cells assessed as enhanced nuclear accumulation at 0.5 micromol/L after 24 hrs by immunofluorescence staining; format: functional, cell-based; conditions: dose 0.5 µmol/L
Summary of the method: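 MM.1S and H929 cells were treated with or without 0.5 μmol/L TAS-117 for 24 h. Cells were immunostained with anti-FOXO3. Jurkat cells served as positive control and cells without primary antibody as negative control. Read-out was the average fluorescence intensity of the nuclear FOXO3 fraction versus untreated cells.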

[14] = target: Serine/threonine-protein kinase AKT (Homo sapiens) (UniProt P31751+Q9Y243+P31749); assay: Inhibition of Akt phosphorylation in human NCI-H929 cells at 0.3 to 5 micromol/L for 6 to 48 hrs by Western blot analysis; format: cell-based; conditions: dose 0.3-5 µmol/L, time 6-48 hrs
Summary of the method: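 MM.1S and H929 cells were treated with graded doses for 48 h, or with 5 μmol/L for the stated times. Lysates were immunoblotted, with GAPDH, total Akt and H3 as loading controls.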

NCI-H929 [15] = assay: Synergistic activity against human NCI-H929 cells assessed as combination index […] compound addition at 0.25 uM incubated for 48 hrs by […]; format: functional; summary of the method: as §2
OPM-2/BTZ [16] = assay: Synergistic activity against human OPM-2/BTZ cells assessed as combination index preincubated in presence of 1.25 uM UNC1999 for 72 hrs followed by compound addition at 0.5 uM incubated for 48 hrs by MTT assay; format: functional
NCI-H929 [17] = assay: Downregulation of E2F1 mRNA expression in human NCI-H929 cells incubated at 0.3 to 3 micromol/L for 24 hrs by qRT-PCR analysis; format: functional, cell-based; conditions: dose 0.3-3 µmol/L; summary of the method: as §1
OPM-2/BTZ [18] = assay: Synergistic activity against human OPM-2/BTZ cells assessed as combination index preincubated in presence of 1.25 uM UNC1999 for 72 hrs followed by compound addition at 2 uM incubated for 48 hrs by MTT assay; format: functional
MM1.S [19] = assay: Induction of apoptosis in human MM1.S cells assessed as necrotic cells at 2 micromol/L incubated for 12 hrs by annexin V/PI staining based flow cytometry (reference value: 0.17%); format: functional; conditions: dose 2 µmol/L, at 2 µM
OPM-2 [20] = assay: Synergistic activity against human OPM-2 cells assessed as combination index preincubated in presence of 2.5 uM UNC1999 for 72 hrs followed by compound addition at 1.25 uM incubated for 48 hrs by MTT assay; format: functional
NCI-H929 [21] = assay: Synergistic activity against human NCI-H929 cells assessed as combination index preincubated in presence of 2.5 uM UNC1999 […] at 0.5 uM incubated for 48 hrs by […]; format: functional; summary of the method: as §2
OPM-2/BTZ [22] = assay: Downregulation of cyclin D1 protein expression in human OPM-2/BTZ cells incubated at 0.3 to 3 micromol/L for 48 hrs by Western blot analysis; format: functional, cell-based; conditions: dose 0.3-3 µmol/L
MM1.S [23] = assay: Upregulation of CDKN1B mRNA expression in human MM1.S cells at 1 micromol/L after 24 hrs by qRT-PCR analysis; format: functional, cell-based; conditions: dose 1.0 µmol/L
NCI-H929 [24] = assay: Synergistic activity against human NCI-H929 cells assessed as combination index […] at 0.25 uM incubated for 48 hrs by […]; format: functional; summary of the method: as §2
OPM-2/BTZ [25] = assay: Synergistic activity against human OPM-2/BTZ cells assessed as combination index preincubated in presence of 5 uM GSK126 for 72 hrs followed by compound addition at 1 uM incubated for 48 hrs by MTT assay; format: functional
NCI-H929 [26] = assay: Synergistic activity against human NCI-H929 cells assessed as combination index […] in presence of 2.5 uM UNC1999 […] at 0.125 uM incubated for 48 hrs by […]; format: functional; summary of the method: as §2
NCI-H929 [27] = assay: Synergistic activity against human NCI-H929 cells assessed as combination index […] compound addition at 0.125 uM incubated for 48 hrs by MTT assay; format: functional; summary of the method: as §2
OPM-2/BTZ [28] = assay: Downregulation of EZH2 protein expression in human OPM-2/BTZ cells at 0.3 to 5 micromol/L for 6 to 48 hrs by Western blot analysis; format: functional, cell-based; conditions: dose 0.3-5 µmol/L, time 6-48 hrs
NCI-H929 [29] = assay: Upregulation of FOXO4 […] expression in human NCI-H929 cells assessed as enhanced nuclear accumulation at 1 micromol/L after 24 hrs by immunofluorescence staining; format: functional, cell-based; conditions: dose 1.0 µmol/L

Chain of Serine/threonine-protein kinase AKT (Homo sapiens) (P31749 whole entry, looked up): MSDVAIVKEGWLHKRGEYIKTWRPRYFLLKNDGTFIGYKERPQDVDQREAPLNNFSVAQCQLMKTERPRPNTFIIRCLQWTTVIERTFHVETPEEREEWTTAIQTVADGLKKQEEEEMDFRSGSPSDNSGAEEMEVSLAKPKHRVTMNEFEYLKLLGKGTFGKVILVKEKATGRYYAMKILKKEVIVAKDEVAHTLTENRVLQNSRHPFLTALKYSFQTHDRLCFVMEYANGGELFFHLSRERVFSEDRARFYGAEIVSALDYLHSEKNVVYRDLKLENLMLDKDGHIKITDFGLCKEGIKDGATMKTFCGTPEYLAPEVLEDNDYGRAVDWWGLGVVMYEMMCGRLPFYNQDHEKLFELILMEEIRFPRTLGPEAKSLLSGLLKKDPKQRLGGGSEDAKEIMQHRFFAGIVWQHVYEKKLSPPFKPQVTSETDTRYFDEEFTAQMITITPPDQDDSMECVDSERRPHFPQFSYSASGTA
Chain of Serine/threonine-protein kinase AKT (Homo sapiens) (P31751 whole entry, looked up): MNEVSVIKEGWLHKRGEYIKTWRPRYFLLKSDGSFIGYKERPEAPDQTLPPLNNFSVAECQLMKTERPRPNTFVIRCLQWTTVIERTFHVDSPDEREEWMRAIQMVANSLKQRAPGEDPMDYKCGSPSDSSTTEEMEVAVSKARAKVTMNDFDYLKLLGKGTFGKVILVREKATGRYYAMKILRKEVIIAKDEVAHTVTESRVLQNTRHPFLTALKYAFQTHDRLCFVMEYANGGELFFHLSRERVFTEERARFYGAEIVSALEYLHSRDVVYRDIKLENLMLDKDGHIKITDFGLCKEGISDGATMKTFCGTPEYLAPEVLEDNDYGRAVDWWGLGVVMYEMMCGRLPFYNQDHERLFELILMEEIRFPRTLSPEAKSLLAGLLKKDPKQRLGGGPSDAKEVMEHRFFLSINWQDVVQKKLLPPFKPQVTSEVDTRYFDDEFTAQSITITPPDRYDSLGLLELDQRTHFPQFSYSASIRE
Chain of Serine/threonine-protein kinase AKT (Homo sapiens) (Q9Y243 whole entry, looked up): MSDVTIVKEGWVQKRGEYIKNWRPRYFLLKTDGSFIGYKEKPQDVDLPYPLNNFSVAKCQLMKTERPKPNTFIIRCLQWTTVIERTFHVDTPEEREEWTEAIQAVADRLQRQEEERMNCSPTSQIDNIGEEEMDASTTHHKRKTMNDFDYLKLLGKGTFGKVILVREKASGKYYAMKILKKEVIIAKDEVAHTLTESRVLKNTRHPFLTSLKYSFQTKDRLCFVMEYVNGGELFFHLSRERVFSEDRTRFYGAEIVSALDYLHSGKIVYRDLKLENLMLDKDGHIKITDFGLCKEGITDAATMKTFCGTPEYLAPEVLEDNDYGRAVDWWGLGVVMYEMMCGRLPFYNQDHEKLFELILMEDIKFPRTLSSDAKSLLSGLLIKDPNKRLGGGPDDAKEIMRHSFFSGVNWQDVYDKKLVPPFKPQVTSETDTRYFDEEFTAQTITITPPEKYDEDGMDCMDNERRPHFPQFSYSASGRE

## C[C@]1(O)C[C@@](N)(c2ccc(-c3nc4n(c3-c3ccccc3)COc3ccncc3-4)cc2)C1 [PIFUSERTIB]
MM1.S [1]
  Activity: Active
NCI-H929 [2]
  Activity: Active
MM1.S [3]
  CI: 1.03
NCI-H929 [4]
  Activity: 16.1%
OPM-2/BTZ [5]
  CI: 0.624
NCI-H929 [6]
  Activity: Active
MM1.S [7]
  Activity: Active
NCI-H929 [8]
  CI: 7.883
MM1.S [9]
  Activity: Active
OPM-2/BTZ [10]
  Activity: Active
MM1.S [11]
  CI: 0.532
OPM-2 [12]
  CI: 1.33
NCI-H929 [13]
  Activity: Active
[14]
  inhibition: Active
NCI-H929 [15]
  CI: 7.428
OPM-2/BTZ [16]
  CI: 0.74
NCI-H929 [17]
  Activity: Active
OPM-2/BTZ [18]
  CI: 0.395
MM1.S [19]
  Activity: 0.23%
OPM-2 [20]
  CI: 2.53
NCI-H929 [21]
  CI: 0.807
OPM-2/BTZ [22]
  Activity: Active
MM1.S [23]
  Activity: Active
NCI-H929 [24]
  CI: 0.712
OPM-2/BTZ [25]
  CI: 1.274
NCI-H929 [26]
  CI: 0.783
NCI-H929 [27]
  CI: 0.858
OPM-2/BTZ [28]
  Activity: Active
NCI-H929 [29]
  Activity: Active
